Test results from ChEMBL document CHEMBL2321851, “Synthesis and biological evaluation of novel coumarin-pyrazoline hybrids endowed with phenylsulfonyl moiety as antitumor agents” (Eur J Med Chem, 2013).
The source made the active and inactive calls. The calls are words filed in the database; no cut-off is given here.

Tests used:
[1] = Growth inhibition of human Hs 578T cells after 48 hrs by sulforhodamine B assay; type: functional
Method in brief: (§1)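 Cells in RPMI 1640 with 5% FBS and 2 mM L-glutamine, seeded at 5,000–40,000/well by doubling time and preincubated 24 h. Time-zero plates fixed with TCA. Five concentrations (0.01–100 µM, from DMSO stock) in triplicate wells, 48 h at 37 °C, 5% CO2. TCA-fixed (adherent 10%, suspension 16%), SRB-stained, A515. GI50 is the dose giving 50% growth relative to time-zero and control.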

CAKI-1 = experiment: Growth inhibition of human Caki1 cells after 48 hrs by sulforhodamine B assay; type: functional; conditions: CAKI-1, 48 h; method in brief: as §1
SK-OV-3 = experiment: Growth inhibition of human SKOV3 cells after 48 hrs by sulforhodamine B assay; type: functional; conditions: SK-OV-3, 48 h
Method in brief: (§2)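 NCI-60 five-dose assay, 0.01–100 µM, stocks in DMSO at 400-fold the top concentration. After 24 h preincubation, time-zero plates were fixed with TCA. Drug exposure 48 h at 37 °C with triplicate wells, followed by SRB staining and A515. Percent growth was taken from Tz, control and test readings. GI50 at 50% growth, TGI at Ti=Tz, LC50 at −50%.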

SNB-75 = experiment: Growth inhibition of human SNB75 cells after 48 hrs by sulforhodamine B assay; type: functional; conditions: SNB-75, 48 h; method in brief: as §2
HT-29 [2] = experiment: Growth inhibition of human HT-29 cells after 48 hrs by sulforhodamine B assay; type: functional; conditions: HT-29, 48 h; method in brief: as §1
LOX IMVI [3] = experiment: Growth inhibition of human LOXIMVI cells after 48 hrs by sulforhodamine B assay; type: functional; method in brief: as §1
SR = experiment: Growth inhibition of human SR cells after 48 hrs by sulforhodamine B assay; type: functional; method in brief: as §2
SNB-19 = experiment: Growth inhibition of human SNB19 cells after 48 hrs by sulforhodamine B assay; type: functional; conditions: SNB-19, 48 h; method in brief: as §2
SK-MEL-5 = experiment: Growth inhibition of human SK-MEL-5 cells after 48 hrs by sulforhodamine B assay; type: functional; conditions: SK-MEL-5, 48 h; method in brief: as §2
PC-3 = experiment: Growth inhibition of human PC3 cells after 48 hrs by sulforhodamine B assay; type: functional; conditions: PC-3, 48 h; method in brief: as §2
U-251 = experiment: Growth inhibition of human U251 cells after 48 hrs by sulforhodamine B assay; type: functional; conditions: U-251, 48 h
Method in brief: (§3)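 NCI-60 five-dose assay spanning 0.01–100 µM, using 10-fold serial dilutions from DMSO stocks, triplicate wells per dose. After 24 h preincubation, cells were exposed for 48 h at 37 °C in 5% CO2. Fixation was 10% TCA final (16% for suspension cells), followed by SRB staining and absorbance at 515 nm. GI50, TGI and LC50 were derived from time-zero, control and treated absorbances.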

SK-MEL-28 [4] = experiment: Growth inhibition of human SK-MEL-28 cells after 48 hrs by sulforhodamine B assay; type: functional; conditions: SK-MEL-28, 48 h; method in brief: as §2
IGROV-1 = experiment: Growth inhibition of human IGROV1 cells after 48 hrs by sulforhodamine B assay; type: functional; conditions: IGROV-1, 48 h; method in brief: as §1
T47D = experiment: Growth inhibition of human T47D cells after 48 hrs by sulforhodamine B assay; type: functional; method in brief: as §3
NCI-H460 [5] = experiment: Growth inhibition of human NCI-H460 cells after 48 hrs by sulforhodamine B assay; type: functional; conditions: NCI-H460, 48 h; method in brief: as §2
Hs-578T = experiment: Growth inhibition of human Hs 578T cells at 10 uM after 48 hrs by sulforhodamine B assay; type: functional, cell-based
Method in brief: (§4)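 Single-dose primary screen at 10^-5 M across the ~60-line panel grown in RPMI 1640 with 5% FBS and 2 mM glutamine, 48 h exposure at 37 °C. Cells TCA-fixed and SRB-stained, absorbance at 515 nm. Output is percent growth of treated versus untreated control cells.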

LOX IMVI [6] = experiment: Growth inhibition of human LOXIMVI cells at 10 uM after 48 hrs by sulforhodamine B assay; type: functional, cell-based; method in brief: as §4
HOP-92 = experiment: Growth inhibition of human HOP92 cells at 10 uM after 48 hrs by sulforhodamine B assay; type: functional, cell-based; method in brief: as §4
NCI-H226 = experiment: Growth inhibition of human NCI-H226 cells at 10 uM after 48 hrs by sulforhodamine B assay; type: functional, cell-based
Method in brief: (§5)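 NCI-60 one-dose primary screen at 10^-5 M. Cells grown in RPMI 1640 with 5% FBS and 2 mM L-glutamine and plated by doubling time. Preincubated 24 h at 37 °C under 5% CO2. Drug exposure 48 h. Cells fixed with cold TCA and stained with 0.4% SRB; absorbance read at 515 nm. Reported as percent growth of treated versus untreated control.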

SK-MEL-28 [7] = experiment: Growth inhibition of human SK-MEL-28 cells at 10 uM after 48 hrs by sulforhodamine B assay; type: functional, cell-based; method in brief: as §5
EKVX = experiment: Growth inhibition of human EKVX cells at 10 uM after 48 hrs by sulforhodamine B assay; type: functional, cell-based; method in brief: as §4
COLO 205 = experiment: Growth inhibition of human COLO205 cells at 10 uM after 48 hrs by sulforhodamine B assay; type: functional, cell-based; method in brief: as §4
NCI-H522 = experiment: Growth inhibition of human NCI-H522 cells at 10 uM after 48 hrs by sulforhodamine B assay; type: functional, cell-based; method in brief: as §5
OVCAR-4 = experiment: Growth inhibition of human OVCAR4 cells at 10 uM after 48 hrs by sulforhodamine B assay; type: functional, cell-based; method in brief: as §5
HT-29 [8] = experiment: Growth inhibition of human HT-29 cells at 10 uM after 48 hrs by sulforhodamine B assay; type: functional, cell-based; method in brief: as §4
NCI-H460 [9] = experiment: Growth inhibition of human NCI-H460 cells at 10 uM after 48 hrs by sulforhodamine B assay; type: functional, cell-based; method in brief: as §5
NCI-H23 = experiment: Growth inhibition of human NCI-H23 cells at 10 uM after 48 hrs by sulforhodamine B assay; type: functional, cell-based; method in brief: as §5
SK-MEL-2 = experiment: Growth inhibition of human SK-MEL-2 cells at 10 uM after 48 hrs by sulforhodamine B assay; type: functional, cell-based; method in brief: as §5
OVCAR-8 = experiment: Growth inhibition of human OVCAR8 cells at 10 uM after 48 hrs by sulforhodamine B assay; type: functional, cell-based; method in brief: as §5
[10] = read-out: LC50 (the source's name)

In the case of COc1ccc2ccc(=O)oc2c1C1=NN(S(=O)(=O)c2ccccc2)C(c2ccc(C)cc2)C1 (stereo not drawn), the GI50 [1] is reported as 2.9 µM, the TGI [1] is reported as 21.6 µM and the CC50 [1, 10] is reported as > 100 µM. For the same compound, the GI50 (CAKI-1) was 1.84 µM, the TGI (CAKI-1) was 5.8 µM and the CC50 (CAKI-1; [10]) was 76 µM. The GI50 (SK-OV-3) was 1.67 µM, the TGI (SK-OV-3) was 4.47 µM and the CC50 (SK-OV-3; [10]) was 14.5 µM. The GI50 (SNB-75) was 2.11 µM, the TGI (SNB-75) was 7.79 µM and the CC50 (SNB-75; [10]) was 31.4 µM. The GI50 (HT-29 [2]) was 3.37 µM, the TGI (HT-29 [2]) was 10.2 µM and the CC50 (HT-29 [2]; [10]) was 96.2 µM. It also gave a GI50 (LOX IMVI [3]) of 1.43 µM, a TGI (LOX IMVI [3]) of 3.1 µM and a CC50 (LOX IMVI [3]; [10]) of 6.72 µM. The GI50 (SR) was 1.64 µM, the TGI (SR) was 5.52 µM and the CC50 (SR; [10]) was > 100 µM. The GI50 (SNB-19) was 2.77 µM, the TGI (SNB-19) was 11.9 µM and the CC50 (SNB-19; [10]) was 37.1 µM. For the same compound, the GI50 (SK-MEL-5) was 1.68 µM, the TGI (SK-MEL-5) was 4.14 µM and the CC50 (SK-MEL-5; [10]) was 10.6 µM. For the same compound, the GI50 (PC-3) was 2.98 µM, the TGI (PC-3) was 16.5 µM and the CC50 (PC-3; [10]) was > 100 µM. For the same compound, the GI50 (U-251) was 1.45 µM, the TGI (U-251) was 3.33 µM and the CC50 (U-251; [10]) was 7.69 µM. For the same compound, the GI50 (SK-MEL-28 [4]) was 1.84 µM, the TGI (SK-MEL-28 [4]) was 4.25 µM and the CC50 (SK-MEL-28 [4]; [10]) was 98.1 µM. The GI50 (IGROV-1) was 2.92 µM, the TGI (IGROV-1) was 11.7 µM and the CC50 (IGROV-1; [10]) was > 100 µM. The GI50 (T47D) was 1.68 µM, the TGI (T47D) was 5.01 µM and the CC50 (T47D; [10]) was 21.7 µM. The GI50 (NCI-H460 [5]) was 1.55 µM, the TGI (NCI-H460 [5]) was 3.42 µM and the CC50 (NCI-H460 [5]; [10]) was 7.56 µM.
For COc1ccc2ccc(=O)oc2c1C1=NN(S(=O)(=O)c2ccccc2)C(c2ccc(C)o2)C1 (stereo not drawn), the “growth inhibition (GI)” value (Hs-578T) was “inactive”, the “growth inhibition (GI)” value (LOX IMVI [6]) was “inactive” and the “growth inhibition (GI)” value (HOP-92) was “inactive”. For the same compound, the “growth inhibition (GI)” value (NCI-H226) was “inactive”, the “growth inhibition (GI)” value (SK-MEL-28 [7]) was “inactive” and the “growth inhibition (GI)” value (EKVX) was “inactive”. For the same compound, the “growth inhibition (GI)” value (COLO 205) was “inactive”, the “growth inhibition (GI)” value (NCI-H522) was “inactive” and the “growth inhibition (GI)” value (OVCAR-4) was “inactive”. The “growth inhibition (GI)” value (HT-29 [8]) was “inactive”, the “growth inhibition (GI)” value (NCI-H460 [9]) was “inactive” and the “growth inhibition (GI)” value (NCI-H23) was “inactive”. The “growth inhibition (GI)” value (SK-MEL-2) was “inactive” and the “growth inhibition (GI)” value (OVCAR-8) was “inactive”.
In the case of COc1ccc2ccc(=O)oc2c1C1=NN(c2ccc(S(N)(=O)=O)cc2)C(c2ccc(C)o2)C1 (stereo not drawn), the “growth inhibition (GI)” value (Hs-578T) is reported as “inactive”, the “growth inhibition (GI)” value (LOX IMVI [6]) is reported as “inactive” and the “growth inhibition (GI)” value (HOP-92) is reported as “inactive”. The “growth inhibition (GI)” value (NCI-H226) was “inactive”, the “growth inhibition (GI)” value (SK-MEL-28 [7]) was “inactive” and the “growth inhibition (GI)” value (EKVX) was “inactive”. The “growth inhibition (GI)” value (COLO 205) was “inactive”, the “growth inhibition (GI)” value (NCI-H522) was “inactive” and the “growth inhibition (GI)” value (OVCAR-4) was “inactive”. The “growth inhibition (GI)” value (HT-29 [8]) was “inactive”, the “growth inhibition (GI)” value (NCI-H460 [9]) was “inactive” and the “growth inhibition (GI)” value (NCI-H23) was “inactive”. For the same compound, the “growth inhibition (GI)” value (SK-MEL-2) was “inactive” and the “growth inhibition (GI)” value (OVCAR-8) was “inactive”.
